Among the data in ChEMBL document CHEMBL3585348, “Armochaetoglobins A-J: Cytochalasan Alkaloids from Chaetomium globosum TW1-1, a Fungus Derived from the Terrestrial Arthropod Armadillidium vulgare” (J Nat Prod, 2015) are IC50 values, retold here.

Molecules are shown by their SMILES.

One assay has as its system HL-60. Description: Cytotoxicity against human HL60 cells assessed as cell viability after 48 hrs by MTS assay. It counts as functional, cell-based. As to conditions: HL-60, 48 h. The method in brief:
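HL-60 suspension cells grown in DMEM or RPMI1640 with 10% FBS at 37 °C in 5% CO2, seeded at 1 × 10^5 cells/mL just before dosing. Exposure was 48 h, in triplicate, at 0.0625–40 μM (five concentrations), with cisplatin and paclitaxel controls. MTS (5 mg/mL) was added for 4 h at 37 °C, followed by 10% SDS lysis and OD at 595 nm.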

For a further assay, the system named is SMMC-7721. The experiment in a line: Cytotoxicity against human SMMC7721 cells assessed as cell viability after 48 hrs by MTS assay. The following applies: SMMC-7721, 48 h. Type of assay: functional, cell-based. The method in brief: (§1)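 Adherent cells grown in DMEM or RPMI1640 with 10% FBS at 37 °C in 5% CO2, seeded in 96-well plates, and left to adhere 12 h. Compounds were added at 0.0625, 0.32, 1.6, 8 and 40 μM for 48 h, in triplicate, with cisplatin and paclitaxel as positive controls. MTS (5 mg/mL) was added for 4 h at 37 °C, cells lysed in 10% SDS, and OD read at 595 nm.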

A further assay relates to A549. The experiment in a line: Cytotoxicity against human A549 cells assessed as cell viability after 48 hrs by MTS assay. Type of assay: functional, cell-based. As to conditions: A549, 48 h. Put shortly: as §1
For the next assay, the system named is MCF7. Description: Cytotoxicity against human MCF7 cells assessed as cell viability after 48 hrs by MTS assay. It counts as functional, cell-based. As to conditions: MCF7, 48 h. The method in brief: as §1
A further assay has as its system SW480. Description: Cytotoxicity against human SW480 cells assessed as cell viability after 48 hrs by MTS assay. It counts as functional, cell-based. The following applies: SW480, 48 h. The method in brief:
as §1

Assay [1] is described as follows: Cytotoxicity against human BEAS2B cells assessed as cell viability after 48 hrs by MTS assay. It counts as cell-based. As to conditions: BEAS-2B. The method in brief:
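Noncancerous human bronchial epithelial BEAS-2B cells grown in DMEM or RPMI1640 with 10% FBS at 37 °C in 5% CO2, seeded in 96-well plates and allowed 12 h to adhere before compound addition. Viability was read after adding MTS (5 mg/mL) for 4 h at 37 °C, lysing in 10% SDS, and measuring formazan OD at 595 nm.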

For the molecule `C/C1=C\[C@@H](C)C/C=C/[C@H]2C=C(CO)[C@@H](C)[C@H]3[C@H](Cc4c[nH]c5ccccc45)NC(=O)[C@]32C(=O)/C=C/C(=O)[C@@H]1O`, the 50% inhibitory concentration (IC50) with HL-60 was 3.31 µM; in the assay on SMMC-7721 it was 9.83 µM; in the assay with A549 it was 8.01 µM; with MCF7, 4.06 µM; with SW480, 3.9 µM; in assay [1], 3.34 µM.
Consider `C/C(C=O)=C\C(C)C/C=C/[C@H]1[C@@H]2O[C@]2(C)[C@@H](C)[C@H]2[C@H](Cc3c[nH]c4ccccc34)NC(=O)[C@]21C(=O)CCC(=O)O` (stereo not given in full), for which the IC50 is greater than 40 µM in the assay with HL-60; 25 µM in the assay with SMMC-7721; greater than 40 µM in the assay with A549; greater than 40 µM with MCF7; greater than 40 µM in the assay with SW480; greater than 40 µM in assay [1].
`CC(=O)O[C@H]1C(=O)[C@@]2(C)[C@H]([C@H](OC(=O)c3ccccc3)[C@]3(O)C[C@H](OC(=O)[C@H](O)[C@@H](NC(=O)c4ccccc4)c4ccccc4)C(C)=C1C3(C)C)[C@]1(OC(C)=O)CO[C@@H]1C[C@@H]2O` [PACLITAXEL]: the IC50 in the assay on HL-60 was less than 0.008 µM; with SMMC-7721 it was less than 0.008 µM; in the assay with A549, less than 0.008 µM; with MCF7 it was less than 0.008 µM; in the assay on SW480, less than 0.008 µM; in assay [1], 0.58 µM.
Regarding `COC(=O)CCC(=O)[C@@]12C(=O)N[C@@H](Cc3c[nH]c4ccccc34)[C@@H]1[C@H](C)[C@@]1(C)O[C@H]1[C@@H]2/C=C/CC(C)/C=C(\C)C=O` (stereo not given in full), the half-maximal inhibitory concentration (IC50) with HL-60 was found to be 14 µM; with SMMC-7721 it was 10.8 µM; with A549, 19.8 µM; with MCF7, 22.7 µM; in the assay on SW480, 38.2 µM; in assay [1], 5.68 µM.
On to `C/C(C=O)=C\C(C)C/C=C/[C@H]1[C@@H]2O[C@]2(C)[C@@H](C)[C@H]2[C@H](Cc3c[nH]c4ccccc34)NC(=O)[C@]21C(=O)CCCO` (stereo not given in full), for which the half-inhibitory concentration (IC50) with HL-60 is 11.9 µM; with SMMC-7721, 10.6 µM; in the assay with A549, 16.3 µM; with MCF7 it was greater than 40 µM; in the assay with SW480, greater than 40 µM; in assay [1], 15.5 µM.
For `C/C(=C\C(C)C/C=C/[C@H]1[C@@H]2O[C@]2(C)[C@@H](C)[C@H]2[C@H](Cc3c[nH]c4ccccc34)NC(=O)[C@]21C(=O)CCCO)CO` (stereo not given in full), the IC50 with HL-60 was 16.5 µM; with SMMC-7721, 19.4 µM; in the assay with A549, 30.9 µM; in the assay with MCF7 it was greater than 40 µM; with SW480, greater than 40 µM; in assay [1] it was 23.1 µM.
On to `CC1=C[C@@H]2/C=C/C[C@H](C)/C=C(\C)C(=O)[C@@H](O)CCC(=O)[C@]23C(=O)N[C@@H](Cc2c[nH]c4ccccc24)[C@@H]3[C@@H]1C`, for which the IC50 in the assay on HL-60 was determined as 12.6 µM; in the assay on SMMC-7721, 13.8 µM; in the assay on A549, 14.3 µM; in the assay with MCF7, 14.8 µM; in the assay with SW480 it was 20.6 µM; in assay [1], 16 µM.
Regarding `CC1=C[C@@H]2/C=C/C[C@H](C)/C=C(\C)[C@@H](O)[C@@H](O)CCC(=O)[C@]23C(=O)N[C@@H](Cc2c[nH]c4ccccc24)[C@@H]3[C@@H]1C`, the half-inhibitory concentration (IC50) (with HL-60; with SMMC-7721; in the assay on A549; with MCF7; with SW480; in assay [1]) was greater than 40 µM in each case.
Consider `C/C1=C\[C@@H](C)C/C=C/[C@H]2[C@H](O)[C@@]3(C)O[C@@]4(Cc5c[nH]c6ccccc56)NC(=O)[C@]2(C(=O)CCC(=O)C1=O)[C@H]4[C@@H]3C`, for which the half-inhibitory concentration (IC50) in the assay on HL-60 was determined as 18.2 µM; with SMMC-7721, 17.4 µM; in the assay with A549 it was 17.7 µM; in the assay with MCF7, 19.1 µM; in the assay with SW480 it was 35.3 µM; in assay [1] it was 16.6 µM.
With `C/C1=C\[C@@H](C)C/C=C/[C@H]2C=C(CO)[C@@H](C)[C@H]3[C@H](Cc4c[nH]c5ccccc45)NC(=O)[C@]32C(=O)CCC(=O)C1`, the IC50 (in the assay with HL-60; in the assay on SMMC-7721; in the assay with A549; in the assay with MCF7; with SW480; in assay [1]) was greater than 40 µM throughout.
